From ChEMBL document CHEMBL5724801, “EUbOPEN Chemogenomics Library - Multiplex” (2024)
Values joined by “and” are separate entries in the source; they are usually repeats but may differ in a detail not shown here. Identical values can stand only once.

Assays:
Fibroblast = assay: Multiplex assay against human fibroblast; type: toxicity, cell-based
In short: (§1)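 Phenotypes for tubulin, mitochondrial mass and membrane permeability are expressed as per cents of healthy-nucleus cells. Cells were stained live at seeding with Hoechst33342, BioTracker Green Microtubule Cytoskeleton Dye, MitoTracker Red and Annexin V Alexa Fluor 680, then imaged after compound addition on a CQ1 microscope at 37°C and 5% CO2. Machine-learning gating in CellPathfinder separated Hoechst high-intensity objects from normal cells, divided normal cells by nuclear state (healthy, pyknosed, fragmented) and divided pyknosed cells into mitotic or apoptotic.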

HEK-293T = assay: Multiplex assay against HEK293T; type: toxicity, cell-based; conditions: human; in short: as §1
[1] = 12 h, 1 µM, compound concentration 1 uM
[2] = 12 h, 10 µM, compound concentration 10 uM
[3] = 24 h, 1 µM, compound concentration 1 uM
[4] = 24 h, 10 µM, compound concentration 10 uM
[5] = 48 h, 1 µM, compound concentration 1 uM
[6] = 48 h, 10 µM, compound concentration 10 uM

`CC(C)(C)c1ccc(CSc2cnn(C(C)(C)C)c(=O)c2Cl)cc1` [PYRIDABEN] was tested, and the “Population Apoptotic (%)” value (Fibroblast; [1]) was 46% and 44%, the “Population Fragmented Nuclei (%)” value (Fibroblast; [1]) was 15% and 27% and the “Population Healthy Nuclei (%)” value (Fibroblast; [1]) was 66% and 47%. For the same compound, the “Population Hoechst High Intensity Objects (%)” value (Fibroblast; [1]) was 1% and 4%, the “Population Membrane Permeable-Phenotype (%)” value (Fibroblast; [1]) was 3% and 12% and the “Population Mitochondria Different-Phenotype (%)” value (Fibroblast; [1]) was 1% and 7%. The “Population Mitotic Cells (%)” value (Fibroblast; [1]) was 53% and 55%, the “Population Normal (%)” value (Fibroblast; [1]) was 98% and 95% and the “Population Pyknosed Nuclei (%)” value (Fibroblast; [1]) was 17% and 25%. The “Population Tubulin-Different-Phenotype (%)” value (Fibroblast; [1]) was 28% and 57%, the “Total Cell Count” value (Fibroblast; [1]) was 148 and 142 and the “Population Apoptotic (%)” value (Fibroblast; [2]) was 25% and 47%. For the same compound, the “Population Fragmented Nuclei (%)” value (Fibroblast; [2]) was 11% and 25%, the “Population Healthy Nuclei (%)” value (Fibroblast; [2]) was 68% and 49% and the “Population Hoechst High Intensity Objects (%)” value (Fibroblast; [2]) was 4% and 1%. The “Population Membrane Permeable-Phenotype (%)” value (Fibroblast; [2]) was 2% and 12%, the “Population Mitochondria Different-Phenotype (%)” value (Fibroblast; [2]) was 5% and 4% and the “Population Mitotic Cells (%)” value (Fibroblast; [2]) was 74% and 52%. The “Population Normal (%)” value (Fibroblast; [2]) was 95% and 98%, the “Population Pyknosed Nuclei (%)” value (Fibroblast; [2]) was 20% and 25% and the “Population Tubulin-Different-Phenotype (%)” value (Fibroblast; [2]) was 35% and 54%. The “Total Cell Count” value (Fibroblast; [2]) was 139 and 136, the “Population Apoptotic (%)” value (Fibroblast; [3]) was 35% and 36% and the “Population Fragmented Nuclei (%)” value (Fibroblast; [3]) was 17% and 30%. For the same compound, the “Population Healthy Nuclei (%)” value (Fibroblast; [3]) was 71% and 48%, the “Population Hoechst High Intensity Objects (%)” value (Fibroblast; [3]) was 0% and 4% and the “Population Membrane Permeable-Phenotype (%)” value (Fibroblast; [3]) was 0% and 7%. The “Population Mitochondria Different-Phenotype (%)” value (Fibroblast; [3]) was 2% and 8%, the “Population Mitotic Cells (%)” value (Fibroblast; [3]) was 64% and 63% and the “Population Normal (%)” value (Fibroblast; [3]) was 99% and 95%. For the same compound, the “Population Pyknosed Nuclei (%)” value (Fibroblast; [3]) was 11% and 21%, the “Population Tubulin-Different-Phenotype (%)” value (Fibroblast; [3]) was 20% and 50% and the “Total Cell Count” value (Fibroblast; [3]) was 148. The “Population Apoptotic (%)” value (Fibroblast; [4]) was 56% and 54%, the “Population Fragmented Nuclei (%)” value (Fibroblast; [4]) was 13% and 28% and the “Population Healthy Nuclei (%)” value (Fibroblast; [4]) was 62% and 48%. For the same compound, the “Population Hoechst High Intensity Objects (%)” value (Fibroblast; [4]) was 2% and 0%, the “Population Membrane Permeable-Phenotype (%)” value (Fibroblast; [4]) was 1% and 9% and the “Population Mitochondria Different-Phenotype (%)” value (Fibroblast; [4]) was 7% and 9%. For the same compound, the “Population Mitotic Cells (%)” value (Fibroblast; [4]) was 43% and 45%, the “Population Normal (%)” value (Fibroblast; [4]) was 97% and 99% and the “Population Pyknosed Nuclei (%)” value (Fibroblast; [4]) was 23% and 22%. For the same compound, the “Population Tubulin-Different-Phenotype (%)” value (Fibroblast; [4]) was 40% and 53%, the “Total Cell Count” value (Fibroblast; [4]) was 139 and 136 and the “Population Apoptotic (%)” value (Fibroblast; [5]) was 50% and 45%. For the same compound, the “Population Fragmented Nuclei (%)” value (Fibroblast; [5]) was 27% and 43%, the “Population Healthy Nuclei (%)” value (Fibroblast; [5]) was 62% and 41% and the “Population Hoechst High Intensity Objects (%)” value (Fibroblast; [5]) was 1% and 4%. The “Population Membrane Permeable-Phenotype (%)” value (Fibroblast; [5]) was 0% and 6%, the “Population Mitotic Cells (%)” value (Fibroblast; [5]) was 50% and 54% and the “Population Normal (%)” value (Fibroblast; [5]) was 98% and 95%. The “Population Pyknosed Nuclei (%)” value (Fibroblast; [5]) was 9% and 15%, the “Population Tubulin-Different-Phenotype (%)” value (Fibroblast; [5]) was 28% and 63% and the “Total Cell Count” value (Fibroblast; [5]) was 164 and 153. For the same compound, the “Population Apoptotic (%)” value (Fibroblast; [6]) was 72% and 63%, the “Population Fragmented Nuclei (%)” value (Fibroblast; [6]) was 19% and 36% and the “Population Healthy Nuclei (%)” value (Fibroblast; [6]) was 62% and 48%. For the same compound, the “Population Hoechst High Intensity Objects (%)” value (Fibroblast; [6]) was 4% and 5%, the “Population Membrane Permeable-Phenotype (%)” value (Fibroblast; [6]) was 0% and 8% and the “Population Mitochondria Different-Phenotype (%)” value (Fibroblast; [6]) was 8% and 10%. For the same compound, the “Population Mitotic Cells (%)” value (Fibroblast; [6]) was 28% and 36%, the “Population Normal (%)” value (Fibroblast; [6]) was 95% and 94% and the “Population Pyknosed Nuclei (%)” value (Fibroblast; [6]) was 18% and 15%. For the same compound, the “Population Tubulin-Different-Phenotype (%)” value (Fibroblast; [6]) was 49% and 58%, the “Total Cell Count” value (Fibroblast; [6]) was 143 and 131 and the “Population Apoptotic (%)” value (HEK-293T; [1]) was 51% and 28%. For the same compound, the “Population Fragmented Nuclei (%)” value (HEK-293T; [1]) was 7% and 6%, the “Population Healthy Nuclei (%)” value (HEK-293T; [1]) was 78% and 83% and the “Population Hoechst High Intensity Objects (%)” value (HEK-293T; [1]) was 12% and 8%. For the same compound, the “Population Membrane Permeable-Phenotype (%)” value (HEK-293T; [1]) was 0%, the “Population Mitochondria Different-Phenotype (%)” value (HEK-293T; [1]) was 51% and 63% and the “Population Mitotic Cells (%)” value (HEK-293T; [1]) was 48% and 71%. For the same compound, the “Population Normal (%)” value (HEK-293T; [1]) was 87% and 91%, the “Population Pyknosed Nuclei (%)” value (HEK-293T; [1]) was 14% and 10% and the “Population Tubulin-Different-Phenotype (%)” value (HEK-293T; [1]) was 34% and 30%. The “Total Cell Count” value (HEK-293T; [1]) was 299 and 306, the “Population Apoptotic (%)” value (HEK-293T; [2]) was 56% and 62% and the “Population Fragmented Nuclei (%)” value (HEK-293T; [2]) was 6% and 8%. The “Population Healthy Nuclei (%)” value (HEK-293T; [2]) was 77% and 74%, the “Population Hoechst High Intensity Objects (%)” value (HEK-293T; [2]) was 11% and 17% and the “Population Membrane Permeable-Phenotype (%)” value (HEK-293T; [2]) was 0%. The “Population Mitochondria Different-Phenotype (%)” value (HEK-293T; [2]) was 75% and 81%, the “Population Mitotic Cells (%)” value (HEK-293T; [2]) was 44% and 37% and the “Population Normal (%)” value (HEK-293T; [2]) was 88% and 82%. For the same compound, the “Population Pyknosed Nuclei (%)” value (HEK-293T; [2]) was 15% and 16%, the “Population Tubulin-Different-Phenotype (%)” value (HEK-293T; [2]) was 55% and 38% and the “Total Cell Count” value (HEK-293T; [2]) was 359 and 236. The “Population Apoptotic (%)” value (HEK-293T; [3]) was 33% and 35%, the “Population Fragmented Nuclei (%)” value (HEK-293T; [3]) was 7% and the “Population Healthy Nuclei (%)” value (HEK-293T; [3]) was 80% and 83%. For the same compound, the “Population Hoechst High Intensity Objects (%)” value (HEK-293T; [3]) was 9% and 8%, the “Population Membrane Permeable-Phenotype (%)” value (HEK-293T; [3]) was 0% and the “Population Mitochondria Different-Phenotype (%)” value (HEK-293T; [3]) was 37% and 43%. The “Population Mitotic Cells (%)” value (HEK-293T; [3]) was 66% and 64%, the “Population Normal (%)” value (HEK-293T; [3]) was 90% and 91% and the “Population Pyknosed Nuclei (%)” value (HEK-293T; [3]) was 11% and 8%. The “Population Tubulin-Different-Phenotype (%)” value (HEK-293T; [3]) was 27% and 22% and the “Total Cell Count” value (HEK-293T; [3]) was 373 and 370.
